Shown are actives, neighbours in structure and some others; about 4.1% of the full set was active somewhere.
KCNK9 inh – KCNK9 potassium channel inhibitors, primary screen, HEK293 cells, thallium flux. hit rate 1.2% among 310,000. B-score at 10 µM. FluxOR thallium flux fluorescence; hits give low values;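 active = ratio B-score over 3 SD below the library mean, with starting fluorescence within 5 SD of its mean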;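 note: negative B-score means less thallium flux so channel inhibition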
KCNK3 inh – human KCNK3 channel inhibitors, primary screen, CHO cells, FluxOR thallium flux, B-score | AID 602410, 2012 | hit rate 0.84% among 340,000 | FluxOR fluorescence; hits give low values | Potassium channel subfamily K member 3 (Homo sapiens), O14649 | B-score at 10 µM;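 active = B-score under library mean minus 4 SD, starting fluorescence ratio at most library mean plus 5 SD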;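 note: more negative B-score means stronger inhibition of thallium flux through KCNK3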
KCNQ1 inh – inhibitors of human KCNQ1 channel, primary screen, cell-based, thallium flux, high-throughput | hit rate 1.3% among 310,000 | AID 2642, 2010 | CHO-K1 KCNQ1, FluxOR thallium flux fluorescence; hits give high values | Potassium voltage-gated channel subfamily KQT member 1 (Homo sapiens), P51787 | B-score at 10 µM;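 active = compounds whose thallium flux B-score, printed positive for inhibition, exceeds three library SD while starting fluorescence stays within three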;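 note: channel opened by potassium depolarization with thallium stimulus after 20 min compound exposure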
Target sequence (P51787 whole entry, looked up): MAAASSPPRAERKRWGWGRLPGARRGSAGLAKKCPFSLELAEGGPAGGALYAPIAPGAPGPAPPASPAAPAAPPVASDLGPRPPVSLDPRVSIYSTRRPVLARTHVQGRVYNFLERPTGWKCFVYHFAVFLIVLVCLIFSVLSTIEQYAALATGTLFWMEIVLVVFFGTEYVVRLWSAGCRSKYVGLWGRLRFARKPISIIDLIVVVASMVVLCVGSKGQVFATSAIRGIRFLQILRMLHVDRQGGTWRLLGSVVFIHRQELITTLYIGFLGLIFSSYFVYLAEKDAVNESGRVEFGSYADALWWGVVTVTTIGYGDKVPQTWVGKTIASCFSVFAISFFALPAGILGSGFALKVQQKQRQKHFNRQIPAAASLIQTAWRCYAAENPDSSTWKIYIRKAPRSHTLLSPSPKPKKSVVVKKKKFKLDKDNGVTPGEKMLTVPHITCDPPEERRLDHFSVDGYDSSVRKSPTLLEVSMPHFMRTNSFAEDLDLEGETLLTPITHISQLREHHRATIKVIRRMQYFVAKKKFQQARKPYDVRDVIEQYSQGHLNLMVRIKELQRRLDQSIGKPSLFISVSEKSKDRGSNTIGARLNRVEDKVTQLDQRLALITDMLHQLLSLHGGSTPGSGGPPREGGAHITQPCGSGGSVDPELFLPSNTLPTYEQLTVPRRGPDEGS
KCNQ1 pot – potentiators or activators of KCNQ1 channel, primary screen, cell-based, thallium flux, high-throughput; Potassium voltage-gated channel subfamily KQT member 1 (Homo sapiens), P51787; CHO-K1 KCNQ1, thallium flux FluxOR fluorescence; hits give high values; B-score at 10 µM; hit rate 0.35% among 310,000;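 active = fluorescence ratio B-score, a plate-corrected score, at least three library SD, with initial intensity B-score within 5 SD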
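Test system: CHO-K1 cells stably expressing KCNQ1 / Medium: assay buffer / Also added: depolarizing K+/Tl+ stimulus, K2SO4 and Tl2SO4 each 12.5 mM in 5x stock / Incubation: 90 min dye loading and 20 min compound exposure, both at room temperature / Signal: thallium influx via FluxOR fluorescence, kinetic imaging / Evaluation: B score of baseline-normalized fluorescence ratio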
hERG protect – hERG rescue from dofetilide block, primary screen, cell-based, CHO-hERG, FluxOR thallium flux, dofetilide IC70 | Voltage-gated inwardly rectifying potassium channel KCNH2 (Homo sapiens), Q12809 | dofetilide IC70 present | activation (rescue from dofetilide block), less the hit threshold, % at 10 µM | hit rate 0.51% among 310,000 | AID 1511, 2009;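 active = activation above the mean of controls blocked by dofetilide plus 5 SD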;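 note: thallium influx through hERG after potassium depolarization seen as dye fluorescence rise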
KCC2 mod – KCC2 cotransporter modulators, thallium flux, primary screen, cell-based, HEK293 KCC2, FluoZin-2 fluorescence, MLSMR | hit rate 2.2% among 190,000 | AID 1456, 2008 | B-score of Tl+ flux slope (higher = more flux/activation; lower = inhibition) at 10 µM | Solute carrier family 12 member 5 (Homo sapiens), Q9H2X9 | KCC2 cells, thallium flux FluoZin-2 fluorescence;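 active = thallium flux slope and its plate-corrected score both differing from the plate sample mean at a set confidence after two filtering rounds, in either direction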;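 note: slope of fluorescence scaled to starting intensity during 10 to 20 s after thallium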
KCNK3 confirm – retest of human KCNK3 channel inhibitors, confirmation, CHO cells, FluxOR thallium flux, triplicate; shares compounds with KCNK3 inh; FluxOR fluorescence; 0% buffer, 100% carvedilol maximal block; ratio percent of control, % at 10 µM; hit rate 99% among 2,400; AID 651638, 2012;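 active = ratio percent of control, averaged over triplicates, above buffer control mean plus 5 SD, cut at about 64% in these data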;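 note: ratio is the fluorescence rise from min to max over baseline after thallium stimulus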
KCNK3 uninduced – thallium flux inhibition in non-induced cells, primary screen, counter-screen for KCNK3 inhibitor project, cell-based, non-induced KCNK3 line, FluxOR thallium, triplicate; shares compounds with KCNK3 inh; thallium flux ratio (lower = more inhibition) at 10 µM; non-induced KCNK3 parental cells; hits give low values; hit rate 40% among 2,400;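 active = thallium flux ratio, averaged over three wells, more than 5 SD below the buffer control mean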;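 note: host cells are CHO cells without KCNK3 induction; ratio is peak minus trough fluorescence over baseline then normalized to buffer controls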
* hit, by the source's call; i = inactive; / = no result given.

SMILES	KCNK9 inh	KCNK3 inh	KCNQ1 inh	KCNQ1 pot	hERG protect	KCC2 mod	KCNK3 confirm	KCNK3 uninduced
CCOC(=O)N1CCN(C(=O)c2cc(COc3c(F)cccc3F)on2)CC1	i	i	i	i	-7	/	/	/
COc1ccccc1-c1c(C)nn2c(N3CCOCC3)cc(C)nc12	i	i	i	i	-4	/	/	/
CC(=O)N(/N=C1/C(=O)Nc2ccccc21)c1ccccc1	i	-9*	i	i	-9	/	125*	0.12*
O=C(c1ccco1)n1nc(-c2ccccc2)nc1NCc1ccco1	i	i	i	i	-11	0.47	/	/
OC1CCN(c2c3c(nc4cc(-c5cccc(F)c5)nn24)CCCC3)CC1	i	-8.9*	i	i	-4	-2.2	122*	i
CC(=O)Nc1ccccc1OCCOc1ccc(Br)cc1	i	-12*	i	i	-3	-1	99*	i
O=C(COC(=O)c1cc(Br)ccc1O)Nc1cc(S(=O)(=O)N2CCCC2)ccc1Cl	-6.6*	-9.5*	i	i	-21	0.59	96*	i
O=C(CSc1ccc(Cl)cc1)N1CCC(c2nc3ccccc3s2)CC1	i	-8.8*	i	i	-14	-2.9	127*	0.16*
C(#Cc1ccccc1)C[N+]1(CC#Cc2ccccc2)CCCCC1	i	i	i	i	-13	1	/	/
CCOc1ccc(S(=O)(=O)N=C(c2ccccc2)N2CCOCC2)cc1	/	i	/	/	/	/	/	/
N#Cc1cc2c(nc1SCC(O)CS(=O)(=O)Cc1ccc(Cl)cc1)CCCC2 (centres undefined)	i	-11*	i	i	-3	-1	109*	0.15*
CCN(CC)S(=O)(=O)c1cc(-c2nnc(-c3ccc(Br)cc3)o2)ccc1Br	i	-9.4*	i	i	-4	1.8	110*	0.16*
CCC(C)NC(=O)CSc1nc2c(sc3ccccc32)c(=O)n1CCCN1CCOCC1 (centres undefined)	i	i	i	i	-11	0.42	/	/
COc1ccc(-c2nc(CS(=O)CC(=O)NCc3cccnc3)c(C)o2)cc1 (centres undefined)	i	i	i	i	-10	1.4	/	/
CC(C)(C)c1ccc(/C=C/C(=O)N2CCCCC2)cc1	i	-8.9*	i	i	2	0.066	108*	i
CC(=O)NC1C(OC(=O)/C=C/c2ccccc2)OC(COC(C)=O)C(OC(C)=O)C1OC(C)=O (centres undefined)	i	i	i	i	-6	/	/	/
CCN1C(=O)C(CC(=O)Nc2ccc(OC)cc2)N(CCc2ccccc2)C1=S (centres undefined)	i	-8.8*	i	i	-22	-0.81	113*	i
Cn1nnnc1Sc1ncnc2scc(-c3cc4ccccc4o3)c12	/	-13*	/	/	/	/	118*	i
CCCN1Cc2cccc(C(=O)NCCc3ccccc3)c2C1=O	i	i	i	i	-3	/	/	/
O=C(COc1ccc(Cl)cc1)Nc1nc(-c2cccs2)cs1	i	-9.3*	i	i	-3	0.66	127*	0.15*

Compound activity from PubChem.
